These results are taken from PubChem BioAssay AID504483 (The Scripps Research Institute Molecular Screening Center, 2011).

The assay deals with Platelet-activating factor acetylhydrolase (Mus musculus) (UniProt Q60963). Description: murine plasma PAF acetylhydrolase inhibitors – cell lysate, gel-based competitive ABPP, COS-7 proteome, fluorescence, selectivity assay for PAFAH2 inhibitor project, late-stage follow-up (AID 504483). To be noted: murine pPAFAH, gel ABPP FP-Rh, at 1 µM (top of the series). The method in brief:
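System: soluble COS-7 proteome expressing murine pPAFAH; Amount: proteome 1 mg/mL; Reagent: rhodamine fluorophosphonate probe FP-Rh, 2 µM final; Times: compound 30 min at 25 °C, FP-Rh 30 min; Measured by: in-gel fluorescence scan after SDS-PAGE, band integrated optical density; Measure: % inhibition versus DMSO control; Benchmarks: DMSO-only high, blank-gel background low.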

The structures appear in SMILES notation. Calls of active or inactive are those of the source.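 How the source made its calls: active means inhibition of the enzyme at or above 50% at 0.1 µM compound; inactive means the rest.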

Platelet-activating factor acetylhydrolase (Mus musculus), sequence (Q60963 whole entry, looked up): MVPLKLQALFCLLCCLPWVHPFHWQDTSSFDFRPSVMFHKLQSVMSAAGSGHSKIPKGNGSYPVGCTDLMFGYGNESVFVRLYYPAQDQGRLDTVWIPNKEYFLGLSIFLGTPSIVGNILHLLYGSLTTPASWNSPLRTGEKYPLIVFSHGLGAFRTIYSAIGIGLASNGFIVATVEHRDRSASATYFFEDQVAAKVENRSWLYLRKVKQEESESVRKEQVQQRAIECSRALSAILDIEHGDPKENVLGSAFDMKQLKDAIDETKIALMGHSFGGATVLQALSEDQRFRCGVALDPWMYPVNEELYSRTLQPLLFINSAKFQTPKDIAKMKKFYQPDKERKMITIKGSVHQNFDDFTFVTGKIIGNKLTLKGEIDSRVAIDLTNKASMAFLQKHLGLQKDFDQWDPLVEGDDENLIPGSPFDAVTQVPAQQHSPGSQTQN

`O=C(N1CCCC1)n1ncc(-c2ccc(-c3ccccc3)cc2)n1`: the inhibition was 85% (inactive).
